Data: the M2OR odorant receptor database
Changes are numbered by the printed parent chain.

Tests used:
Details in all cases: stereoisomer not certain
OR2A12 (Homo sapiens) = target: T1, OR2A12 (Homo sapiens) (UniProt Q8NGT7)
T1 sequence (whole entry): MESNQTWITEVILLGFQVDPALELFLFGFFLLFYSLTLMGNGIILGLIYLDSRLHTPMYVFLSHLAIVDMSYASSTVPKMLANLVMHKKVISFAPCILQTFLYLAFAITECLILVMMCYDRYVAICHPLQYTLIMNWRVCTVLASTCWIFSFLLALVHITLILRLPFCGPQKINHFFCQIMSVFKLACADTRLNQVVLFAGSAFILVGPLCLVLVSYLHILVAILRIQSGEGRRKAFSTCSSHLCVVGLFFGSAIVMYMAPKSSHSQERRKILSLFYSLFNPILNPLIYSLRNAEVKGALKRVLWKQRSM
Method in brief: (§1)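 Assay methods differ from source to source, frequently being transient luciferase assays in mammalian cell lines. For each receptor–molecule pair, the label responsive (active) applies when the original authors judged the measured signal statistically different from baseline, and non-responsive (inactive) applies otherwise.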

OR2A14 (Homo sapiens) = target: T2, OR2A14 (Homo sapiens) (UniProt Q96R47)
T2 sequence (whole entry): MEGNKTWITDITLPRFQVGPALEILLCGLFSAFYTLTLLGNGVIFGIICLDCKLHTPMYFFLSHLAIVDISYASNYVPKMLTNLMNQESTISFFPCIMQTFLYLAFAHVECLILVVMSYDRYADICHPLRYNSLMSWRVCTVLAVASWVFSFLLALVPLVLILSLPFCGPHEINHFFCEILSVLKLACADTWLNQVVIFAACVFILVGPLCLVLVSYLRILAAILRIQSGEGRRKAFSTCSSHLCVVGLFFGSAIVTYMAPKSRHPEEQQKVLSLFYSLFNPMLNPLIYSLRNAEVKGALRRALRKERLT
Method in brief: as §1

OR2A2 (Homo sapiens) = target: T3, OR2A2 (Homo sapiens) (UniProt Q6IF42)
T3 sequence (whole entry): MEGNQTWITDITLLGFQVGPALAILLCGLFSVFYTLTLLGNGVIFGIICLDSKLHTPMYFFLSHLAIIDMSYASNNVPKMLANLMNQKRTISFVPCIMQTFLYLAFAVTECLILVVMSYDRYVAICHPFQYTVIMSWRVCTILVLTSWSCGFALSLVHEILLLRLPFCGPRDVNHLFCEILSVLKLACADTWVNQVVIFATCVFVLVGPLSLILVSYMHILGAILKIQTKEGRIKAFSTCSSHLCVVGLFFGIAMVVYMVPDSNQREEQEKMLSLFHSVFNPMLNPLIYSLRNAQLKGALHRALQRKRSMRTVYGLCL
Method in brief: as §1

OR2A25 (Homo sapiens) = target: T4, OR2A25 (Homo sapiens) (UniProt A4D2G3)
T4 sequence (whole entry): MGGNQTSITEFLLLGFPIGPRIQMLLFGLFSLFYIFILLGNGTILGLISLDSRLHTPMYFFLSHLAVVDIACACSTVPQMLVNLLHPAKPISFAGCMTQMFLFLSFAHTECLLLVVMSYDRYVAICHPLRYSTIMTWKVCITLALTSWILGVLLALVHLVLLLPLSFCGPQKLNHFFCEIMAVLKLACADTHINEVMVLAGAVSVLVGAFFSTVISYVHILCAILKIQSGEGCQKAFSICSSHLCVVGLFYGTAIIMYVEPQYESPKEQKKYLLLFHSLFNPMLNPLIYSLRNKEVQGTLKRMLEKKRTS
Method in brief: as §1

OR2A4 (Homo sapiens) = target: T5, OR2A4 (Homo sapiens) (UniProt O95047)
T5 sequence (whole entry): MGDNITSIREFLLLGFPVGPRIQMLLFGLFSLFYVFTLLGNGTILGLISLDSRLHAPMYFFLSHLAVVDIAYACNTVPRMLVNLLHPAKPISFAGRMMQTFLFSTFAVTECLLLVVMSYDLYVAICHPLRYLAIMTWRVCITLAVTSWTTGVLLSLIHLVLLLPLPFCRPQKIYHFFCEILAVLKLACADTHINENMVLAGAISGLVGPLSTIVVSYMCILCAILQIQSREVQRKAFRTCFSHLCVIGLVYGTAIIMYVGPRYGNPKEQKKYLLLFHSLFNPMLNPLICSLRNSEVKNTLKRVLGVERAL
Method in brief: as §1

OR2A5 (Homo sapiens) = target: T6, OR2A5 (Homo sapiens) (UniProt Q96R48)
T6 sequence (whole entry): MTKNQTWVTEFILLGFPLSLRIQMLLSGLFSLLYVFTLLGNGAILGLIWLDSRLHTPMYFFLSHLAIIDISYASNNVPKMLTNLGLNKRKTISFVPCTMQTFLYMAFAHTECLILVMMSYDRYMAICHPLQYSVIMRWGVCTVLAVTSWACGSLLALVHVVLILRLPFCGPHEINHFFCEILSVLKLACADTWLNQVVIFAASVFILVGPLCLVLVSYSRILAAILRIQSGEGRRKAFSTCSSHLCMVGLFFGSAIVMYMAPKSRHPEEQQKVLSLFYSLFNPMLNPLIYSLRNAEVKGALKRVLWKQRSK
Method in brief: as §1

OR2A7 (Homo sapiens) = target: T7, OR2A7 (Homo sapiens) (UniProt Q96R45)
T7 sequence (whole entry): T5 sequence (whole entry) with R9T, R238C, V250F
Method in brief: as §1

OR2AE1 (Homo sapiens) = target: T8, OR2AE1 (Homo sapiens) (UniProt Q8NHA4)
T8 sequence (whole entry): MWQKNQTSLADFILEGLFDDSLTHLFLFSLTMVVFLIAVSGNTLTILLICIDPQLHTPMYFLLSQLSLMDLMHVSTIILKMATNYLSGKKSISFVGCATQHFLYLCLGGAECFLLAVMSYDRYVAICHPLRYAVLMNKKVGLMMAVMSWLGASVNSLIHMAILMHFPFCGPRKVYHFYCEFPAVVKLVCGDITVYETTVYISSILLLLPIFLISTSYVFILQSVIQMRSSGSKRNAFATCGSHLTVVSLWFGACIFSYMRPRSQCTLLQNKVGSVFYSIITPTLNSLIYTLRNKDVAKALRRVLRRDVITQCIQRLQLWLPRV
Method in brief: as §1

OR2AG1 (Homo sapiens) = target: T9, OR2AG1 (Homo sapiens) (UniProt Q9H205)
T9 sequence (whole entry): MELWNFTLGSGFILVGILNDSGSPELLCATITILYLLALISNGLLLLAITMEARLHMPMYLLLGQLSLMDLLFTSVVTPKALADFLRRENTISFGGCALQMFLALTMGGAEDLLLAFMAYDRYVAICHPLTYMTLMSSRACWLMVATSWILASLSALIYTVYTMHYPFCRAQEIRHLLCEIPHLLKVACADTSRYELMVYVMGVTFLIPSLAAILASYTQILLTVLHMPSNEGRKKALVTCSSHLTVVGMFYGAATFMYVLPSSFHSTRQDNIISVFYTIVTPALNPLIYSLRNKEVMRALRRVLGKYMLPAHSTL
Method in brief: as §1

OR2AG2 (Homo sapiens) = target: T10, OR2AG2 (Homo sapiens) (UniProt A6NM03)
T10 sequence (whole entry): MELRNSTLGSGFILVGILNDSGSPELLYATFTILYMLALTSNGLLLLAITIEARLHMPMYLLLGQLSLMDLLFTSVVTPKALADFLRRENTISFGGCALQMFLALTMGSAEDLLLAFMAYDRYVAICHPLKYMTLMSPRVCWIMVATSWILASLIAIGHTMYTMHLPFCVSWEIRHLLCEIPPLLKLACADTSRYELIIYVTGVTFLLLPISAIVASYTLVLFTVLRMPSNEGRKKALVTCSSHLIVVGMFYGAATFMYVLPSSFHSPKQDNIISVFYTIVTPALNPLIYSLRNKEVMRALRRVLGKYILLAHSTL
Method in brief: as §1

OR2AJ1 (Homo sapiens) = target: T11, OR2AJ1 (Homo sapiens) (UniProt Q8NGZ0)
T11 sequence (whole entry): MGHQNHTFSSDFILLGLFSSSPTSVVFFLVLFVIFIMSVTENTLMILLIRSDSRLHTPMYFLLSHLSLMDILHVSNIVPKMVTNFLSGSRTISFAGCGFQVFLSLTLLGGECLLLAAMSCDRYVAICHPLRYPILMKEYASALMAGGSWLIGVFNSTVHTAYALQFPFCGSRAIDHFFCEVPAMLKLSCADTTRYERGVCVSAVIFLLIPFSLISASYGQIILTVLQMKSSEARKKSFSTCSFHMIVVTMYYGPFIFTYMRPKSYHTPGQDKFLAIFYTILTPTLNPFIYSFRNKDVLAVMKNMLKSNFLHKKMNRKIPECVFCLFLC
Method in brief: as §1

OR2AK2 (Homo sapiens) = target: T12, OR2AK2 (Homo sapiens) (UniProt Q8NG84)
T12 sequence (whole entry): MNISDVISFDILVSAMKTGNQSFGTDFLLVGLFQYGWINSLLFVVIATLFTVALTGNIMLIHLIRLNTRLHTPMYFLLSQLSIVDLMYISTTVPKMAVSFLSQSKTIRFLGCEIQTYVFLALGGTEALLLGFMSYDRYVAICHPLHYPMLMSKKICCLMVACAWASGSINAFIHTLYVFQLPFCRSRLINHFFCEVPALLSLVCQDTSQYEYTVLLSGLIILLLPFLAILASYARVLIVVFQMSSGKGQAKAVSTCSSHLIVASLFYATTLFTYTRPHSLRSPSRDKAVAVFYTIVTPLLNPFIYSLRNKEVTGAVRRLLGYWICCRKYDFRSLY
Method in brief: as §1

OR2AP1 (Homo sapiens) = target: T13, OR2AP1 (Homo sapiens) (UniProt Q8NGE2)
T13 sequence (whole entry): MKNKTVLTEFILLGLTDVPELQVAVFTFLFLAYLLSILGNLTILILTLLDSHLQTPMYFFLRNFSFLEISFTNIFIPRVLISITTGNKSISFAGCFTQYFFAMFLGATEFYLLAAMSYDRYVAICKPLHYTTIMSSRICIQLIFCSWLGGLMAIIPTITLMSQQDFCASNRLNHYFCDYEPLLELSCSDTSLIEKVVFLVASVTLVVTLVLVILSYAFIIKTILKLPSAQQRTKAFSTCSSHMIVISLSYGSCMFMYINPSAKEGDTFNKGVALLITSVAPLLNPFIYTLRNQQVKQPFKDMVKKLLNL
Method in brief: as §1

OR2AT4 (Homo sapiens) = target: T14, OR2AT4 (Homo sapiens) (UniProt A6NND4)
T14 sequence (whole entry): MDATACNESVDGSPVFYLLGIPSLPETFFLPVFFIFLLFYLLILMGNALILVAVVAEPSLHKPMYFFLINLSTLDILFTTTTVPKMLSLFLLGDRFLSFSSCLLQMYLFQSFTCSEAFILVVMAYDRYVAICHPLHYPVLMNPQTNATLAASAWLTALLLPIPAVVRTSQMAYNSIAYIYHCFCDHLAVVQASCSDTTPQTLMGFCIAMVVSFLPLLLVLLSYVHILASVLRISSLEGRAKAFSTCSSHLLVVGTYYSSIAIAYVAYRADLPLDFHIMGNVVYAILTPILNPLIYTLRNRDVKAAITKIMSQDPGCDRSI
Method in brief: as §1

OR2B11 (Homo sapiens) = target: T15, OR2B11 (Homo sapiens) (UniProt Q5JQS5)
T15 sequence (whole entry): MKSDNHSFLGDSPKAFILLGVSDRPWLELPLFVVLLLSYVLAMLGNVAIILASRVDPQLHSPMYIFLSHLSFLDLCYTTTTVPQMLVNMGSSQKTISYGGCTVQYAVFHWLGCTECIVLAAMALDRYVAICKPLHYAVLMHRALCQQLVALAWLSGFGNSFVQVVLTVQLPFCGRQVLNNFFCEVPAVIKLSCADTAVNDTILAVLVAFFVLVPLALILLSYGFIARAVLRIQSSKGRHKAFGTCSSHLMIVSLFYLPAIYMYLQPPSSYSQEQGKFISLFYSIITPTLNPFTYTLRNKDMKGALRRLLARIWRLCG
Method in brief: as §1

OR2B2 (Homo sapiens) = target: T16, OR2B2 (Homo sapiens) (UniProt Q9GZK3)
T16 sequence (whole entry): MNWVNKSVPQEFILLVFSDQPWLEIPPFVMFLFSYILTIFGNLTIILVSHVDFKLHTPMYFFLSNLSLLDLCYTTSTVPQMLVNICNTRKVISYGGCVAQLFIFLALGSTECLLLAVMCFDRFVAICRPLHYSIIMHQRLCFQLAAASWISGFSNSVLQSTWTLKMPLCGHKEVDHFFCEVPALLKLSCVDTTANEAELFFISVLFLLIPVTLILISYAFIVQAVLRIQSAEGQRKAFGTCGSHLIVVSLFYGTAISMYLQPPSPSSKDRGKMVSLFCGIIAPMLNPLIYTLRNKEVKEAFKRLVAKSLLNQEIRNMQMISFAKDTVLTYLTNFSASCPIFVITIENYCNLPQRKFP
Method in brief: as §1

OR2A1 T73A R74C S168C = test system: T17, OR2A1 T73A R74C S168C
T17 sequence (whole entry): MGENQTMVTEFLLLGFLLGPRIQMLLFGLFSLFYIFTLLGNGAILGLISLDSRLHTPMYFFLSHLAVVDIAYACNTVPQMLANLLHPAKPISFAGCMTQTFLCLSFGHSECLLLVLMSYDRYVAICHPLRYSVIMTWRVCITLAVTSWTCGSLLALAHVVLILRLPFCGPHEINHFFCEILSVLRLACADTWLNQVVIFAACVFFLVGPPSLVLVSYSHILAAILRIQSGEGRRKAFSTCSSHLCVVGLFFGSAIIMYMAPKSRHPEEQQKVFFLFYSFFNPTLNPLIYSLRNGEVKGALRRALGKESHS
Method in brief: as §1

OR2A2 = test system: T18, OR2A2
T18 sequence (whole entry): T3 sequence (whole entry) with F280L
Method in brief: as §1

OR2A5 I126V A202S A255T = test system: T19, OR2A5 I126V A202S A255T
T19 sequence (whole entry): T6 sequence (whole entry) with I126V, A202S, A255T
Method in brief: as §1

OR2A7 = test system: T20, OR2A7
T20 sequence (whole entry): T5 sequence (whole entry) with R238C, V250F
Method in brief: as §1

Measured: odorant receptor agonist call

CCCCCC(S)C(C)CO (centres undefined)
active: OR2AK2 (Homo sapiens) | OR2B2 (Homo sapiens)
not listed: OR2A1 T73A R74C S168C | OR2A2 | OR2A5 I126V A202S A255T | OR2A7
inactive: all other assays above

C=C1CCC2CC1C2(C)C (centres undefined)
active: OR2A7 (Homo sapiens)

c1ccc2ncccc2c1
active: OR2A25 (Homo sapiens) | OR2B11 (Homo sapiens)

CC1CCCCCCCCCCCCC(=O)C1 (centres undefined)
not listed: OR2A1 T73A R74C S168C | OR2A2 | OR2A5 I126V A202S A255T | OR2A7
inactive: all other assays above

CCCCCCC(=O)[O-].[H+]
inactive: OR2A7 (Homo sapiens)

CCCC(S)CCOC(C)=O (centres undefined)
not listed: OR2AJ1 (Homo sapiens)
inactive: all other assays above

CCC1OC(C)=C(O)C1=O (centres undefined)
not listed: OR2AJ1 (Homo sapiens)
inactive: all other assays above
